This passage reports yeast fitness results from the RNAGym collection of RNA variant scans (doi:10.1126/science.aae0568).

First the molecules themselves.
B1: tRNA (parent)
chain: GUUCCGUUGGCGUAAUGGUAACGCGUCUCCCUCCUAAGGAGAAGACUGCGGGUUCGAGUCCCGUACGGAACG

This sample holds only a part of the variants without activity.

This data set covers variants of B1. In words: yeast fitness relative to wild type (ratio to wild type); higher = fitter; tRNA-Arg(CCU), competitive growth, 37 C, YPD. In a few lines: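 The tRNA-Arg(CCU) gene variants were made by chemical synthesis with a 3% per-site mutation rate at 69 sites and inserted at the native genomic locus of Saccharomyces cerevisiae. After pooling, the strains were competed in YPD at 37°C for 24 hours in six parallel replicates. Gene amplicons from the start population and each end population were read by 100-nucleotide paired-end sequencing, and Darwinian fitness relative to wild type was taken from genotype frequency changes. Genotypes needed ≥ 100 starting reads, and estimates < 0.5 were set to 0.5.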
Take C5G U35A C49A G51C: the yeast fitness is ≤ 0.5. Regarding C5U A45U C62G A65G, the yeast fitness is 0.698.

Take C5U C22A C33G C55U: the yeast fitness is ≤ 0.5.

For the variant C5U C11A U13C C24G C30G C46U, the yeast fitness is 0.629. To C5U A20C G23C C24U C31U U64C belongs ≤ 0.5; to C5U A14G C24U A40U C55G, ≤ 0.5. On to C5U C11G C29G C46U, for which the yeast fitness is ≤ 0.5. Take C5U A37C G52C: the yeast fitness is ≤ 0.5. In the case of C5U C11U C29A A40C A45C C61G, the yeast fitness worked out at 0.612. Take C5U A37G A43C G63C: the yeast fitness was ≤ 0.5. To C5U A15U G39A U53A G68C belongs ≤ 0.5.

With C5G U7G A14C U19A G58C, the yeast fitness is 0.584. As for C5G U53C C55A A57G, the yeast fitness is ≤ 0.5. On to C5U C11A A21G A40U, for which the yeast fitness came out at 0.68. The result for C5U A65U reads 0.999. C5U A65C: the yeast fitness came out at 0.922. The result for C5U A20U C30U reads ≤ 0.5.

On to C5U A20U G50A U59C, for which the yeast fitness is 0.544. The result for C5U A42C C60G reads ≤ 0.5. For C5U A42C A69C, the yeast fitness stood at 0.803. The result for C5G U26C A42G A57G A70G reads ≤ 0.5; that for C5G U16A, 0.959; that for C5G U26C C55G U59A U64G, ≤ 0.5. C5G U16C A20G: the yeast fitness is ≤ 0.5. For C5G U28G C31U G51A U54A U59A, the yeast fitness came to 0.522.

For the variant C5U A14U G17C C33U G52C G63A, the yeast fitness was ≤ 0.5.

Take C5U A20C C34A U64C: the yeast fitness was ≤ 0.5. The result for C5U A43C C49U G50A reads ≤ 0.5; that for C5U A20U A36G, 0.674. The result for C5G U59G G63A reads 0.526; that for C5U A65U G67A, 0.921. The result for C5U A37G G56C A65C reads ≤ 0.5; that for C5U A36G C55G, ≤ 0.5; that for C5U A42G A45U C60G, ≤ 0.5. In the case of C5U C11U U35G A43U C46G U53C A69C, the yeast fitness worked out at 0.549.

Consider C5U A15U U16A C29U C55U, for which the yeast fitness is ≤ 0.5.

For C5U A14G C33G A40G, the yeast fitness is ≤ 0.5.

As to C5U C22G C27U, the yeast fitness came to 0.612. For C5U A14U U32A U54C C55U, the yeast fitness is ≤ 0.5.

Regarding C5G U54C, the yeast fitness is 0.814.

In the case of C5U A21G G39C, the yeast fitness was determined as 0.515. To C5U C11U C49U belongs 0.721. As for C5U A14U C46U G52C A69U, the yeast fitness is ≤ 0.5.

On to C5G U8C C27G C33G U35A, for which the yeast fitness is ≤ 0.5. Turning to C5G U19C U32C, the yeast fitness is 0.766. C5U C11A G50C C66U: the yeast fitness was ≤ 0.5. To C5U A21U A40U belongs 0.57. With C5U A20C A40C C61U G68C, the yeast fitness is ≤ 0.5. Regarding C5G U47A G68A, the yeast fitness was ≤ 0.5.

Regarding C5U A37C A43C A45C, the yeast fitness is ≤ 0.5. The result for C5U C11G G48C C66U reads ≤ 0.5; that for C5U A37G A40C U47A, ≤ 0.5. The result for C5U A20C A21U U53C U64A reads ≤ 0.5.

For C5U C11U C24A C55A A65G, the yeast fitness is ≤ 0.5.

As for C5U A21C C31U, the yeast fitness was found to be 0.695. In the case of C5G U26A A36C C61G A69G, the yeast fitness is ≤ 0.5. C5G U7G A57G: the yeast fitness is ≤ 0.5. The result for C5U C22G C29G C60A G67A reads ≤ 0.5. Regarding C5G U28C, the yeast fitness came out at 0.737. To C5G U28A belongs 0.669. C5G U19C C24U: the yeast fitness is 0.684.

As for C5G U7C G52A, the yeast fitness is ≤ 0.5. To C5G U7G C33A belongs 0.519; to C5U A21C C31G C66U, 0.528; to C5G U13C A21C G68U, ≤ 0.5.

Take C5U A45C A70U: the yeast fitness was determined as 0.813.

Regarding C5U A45C A70G, the yeast fitness stood at 0.76.

In the case of C5G U13G A14U G48C, the yeast fitness was ≤ 0.5. The result for C5U A45C G56C reads 0.572; that for C5G U8C A20G A43U G51A A65C, ≤ 0.5. To C5G U59G C66U belongs ≤ 0.5; to C5U A15G A20G C27G C33U G63A, ≤ 0.5; to C5U A20C C29A C49G A57G, ≤ 0.5. C5U C11G A15U G56C C61G: the yeast fitness was ≤ 0.5.

In the case of C5G U13C C24U, the yeast fitness is ≤ 0.5. The result for C5U A14G U26C reads 0.662; that for C5G U16A C31G C66G, ≤ 0.5. The result for C5U C22G A40G reads 0.741. The result for C5U C11G G51A reads ≤ 0.5; that for C5U A45G C61G C66U A69U, ≤ 0.5. On to C5U A15G G58C G68A, for which the yeast fitness stood at 0.51. On to C5U A70G, for which the yeast fitness worked out at 1.01. In the case of C5U A70U, the yeast fitness was determined as 0.98. For the variant C5U C11G C24U A42C A65C A70U, the yeast fitness was ≤ 0.5. The result for C5G U53G C60A reads ≤ 0.5. Take C5U C22A A45C: the yeast fitness came to 0.564.

Take C5U A21G C27U G41A G63U: the yeast fitness is ≤ 0.5.

Take C5U A40C A42G: the yeast fitness stood at 0.558. C5G U26C A43G U47C U64A: the yeast fitness was ≤ 0.5. Turning to C5U A36U A70U, the yeast fitness was found to be 0.628.

As for C5U A14U U16A, the yeast fitness was ≤ 0.5. Regarding C5U A21U C31U G52A A69G, the yeast fitness was ≤ 0.5. To C5G U13G A20U belongs ≤ 0.5. The result for C5G U16A C27G A42C A65C reads ≤ 0.5; that for C5G U16A C29U A40U A65C, ≤ 0.5.

On to C5U A15G A42C C49A, for which the yeast fitness is ≤ 0.5. The result for C5U A37C G50C reads ≤ 0.5; that for C5U C11A A21G G23C U64A, ≤ 0.5.

As for C5G U35A A40G, the yeast fitness is ≤ 0.5.

On to C5U A15U A20C C55A, for which the yeast fitness was ≤ 0.5. Consider C5G U8A A20C A43C C46A, for which the yeast fitness was ≤ 0.5. To C5U C11G C22G C46G belongs ≤ 0.5; to C5G U54C G56C G58A, ≤ 0.5; to C5U C11A C24G C27G A36U G38C C60G C66A, 0.522. C5G U7G C33A A65C: the yeast fitness is ≤ 0.5.

Regarding C5U A42U C49G C60A, the yeast fitness was determined as 0.575. The result for C5U A57G G63A reads 0.63; that for C5U A21U C30G C66A, 0.552; that for C5U A14C G41C, 0.613.

Turning to C5G U16A C33A A43C G50A A57U C60G, the yeast fitness is 0.523. The result for C5U A14U G41C reads ≤ 0.5; that for C5U C22A C29U G51C, ≤ 0.5; that for C5U A15G C66U, 0.632. The result for C5U A15U G17C U26C reads ≤ 0.5; that for C5U C11A C24G C27G A36U G38C U53G, ≤ 0.5; that for C5G U13A C22G U59A, ≤ 0.5. To C5U A43U G50U belongs 0.657; to C5U A15C, 0.763. As to C5G U19C A57U, the yeast fitness was found to be 0.533.

Regarding C5G U32A G48C C62U, the yeast fitness was ≤ 0.5.

Take C5U C11U A65U C66G: the yeast fitness is ≤ 0.5. Consider C5U A14C A15U G17A U26C A42U A45C, for which the yeast fitness stood at 0.508.

As to C5G U54C C55G, the yeast fitness is ≤ 0.5. The result for C5U A42G G56C reads ≤ 0.5; that for C5U A14G U26C C30U A42C C61G, ≤ 0.5; that for C5G U19G, 0.916. The result for C5G U19G C22U A43C G51A reads ≤ 0.5.

Take C5U A43U G44A C46A: the yeast fitness was ≤ 0.5.

With C5U C11A A20C C22G C30U C31G C61A, the yeast fitness turned out to be 0.543. To C5G U13A A65G belongs 0.603; to C5U C11G A15U U32A U35G, 0.562; to C5G U7G C33A A70U, 0.57. As to C5G U28A G67C, the yeast fitness was found to be 0.634.

As for C5U C22G C29A A45U A70C, the yeast fitness is ≤ 0.5. The result for C5U A14U A21G A65C reads ≤ 0.5; that for C5U A15U U54A C55U C66A, ≤ 0.5; that for C5G U13A C22G C29G A40U U54C, ≤ 0.5. The result for C5U A20U C49G A69C reads ≤ 0.5; that for C5U C22G C24G C31U C55A, ≤ 0.5. As for C5U A15C A21G C27U C46U, the yeast fitness is ≤ 0.5. Turning to C5U A15U G63A A70U, the yeast fitness came to 0.807. Turning to C5U C22G C24G C31U, the yeast fitness was found to be 0.552. The result for C5U A20C A36G G52C reads 0.567; that for C5U C11A A21C C27G, 0.564; that for C5U A37U C61U, 0.623. The result for C5U A14C C62A reads 0.504; that for C5G U26C A43G U47C, ≤ 0.5. To C5U A65G A69G A70U belongs ≤ 0.5; to C5U C11U A15C C29A C30A A36U G38C C61U C66A, ≤ 0.5.

For C5U A20C A70U, the yeast fitness was 0.732.

C5U C22G C27G C29G C49U: the yeast fitness is ≤ 0.5.

Take C5U A21C: the yeast fitness came out at 0.897.

As to C5U A21U, the yeast fitness came out at 0.766. Consider C5U A69C, for which the yeast fitness was determined as 0.865. For the variant C5U C11G C33G, the yeast fitness is ≤ 0.5.

With C5U C11G C34U A42C C61A A70U, the yeast fitness is ≤ 0.5. The result for C5G U8C G18C C61U A65C reads ≤ 0.5; that for C5G U32A, 0.678. The result for C5G U32G reads 0.776.

As to C5U A40C A65U, the yeast fitness is 0.643. As to C5G U8G A43C G48A, the yeast fitness came to 0.547. The result for C5G U19G C22U U32C A65C C66U reads ≤ 0.5; that for C5U A20C C29U C34A C46A G50A A57U, ≤ 0.5. The result for C5U A43G G48A reads 0.678; that for C5G U47A, 0.731.

C5U C22G A69C: the yeast fitness was 0.691.

Consider C5U A15U G17A C46G G63C C66A, for which the yeast fitness is ≤ 0.5.
